These results are taken from ChEMBL document CHEMBL3763092, “Design and synthesis of pyrrolobenzodiazepine-gallic hybrid agents as p53-dependent and -independent apoptogenic signaling in melanoma cells” (Eur J Med Chem, 2016).

Calls of active or inactive are those of the source. No cut-off for these calls is given here.

In data set [1] the test system is A-375. The data set can be described thus: Induction of DNA damage in human A375 cells expressing p53 wild type assessed as increase in ATR/ATM activation at 0.5 uM after 24 hrs by immuohistochemistry analysis. The class given is functional, cell-based. The method in brief: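 A375 cells on coverslips (1 × 10^4) were treated with 0.5 µM for 24 h. Cells were fixed in 4% formaldehyde for 5 min at 4 °C, permeabilized with 0.5% Triton X-100, and blocked with 5% BSA at 37 °C for 45 min. Primary antibodies were applied for 1 h at RT: mouse anti-p-ATR and anti-p-ATM 1:1000, anti-8-oxoguanine 1:250, COX IV and cytochrome c 1:1000. Secondary antibodies (rhodamine for 8-oxoguanine) followed for 30 min. DAPI counterstain.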

Data set [2] concerns A-375. The data set can be described thus: Increase in Chk1 phosphorylation in human A375 cells expressing p53 wild type at 0.5 uM after 24 hrs by western blot analysis. The class given is functional, cell-based. The method in brief: (§1)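 A375 cells were exposed to 0.5 µM for 24 h, and lysates were immunoblotted with specific antibodies (p53, Cdc25c, p-Chk1, Bcl-xL, PARP, caspase-3). GAPDH served as loading control. Three independent experiments.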

For data set [3], the system named is A-375. The data set can be described thus: Decrease in Cdc25c level in human A375 cells expressing p53 wild type at 0.5 uM after 24 hrs by western blot analysis. The class given is functional, cell-based. The method in brief: as §1
(A western blot detects proteins with antibodies after separation by electrophoresis.)

Data set [4] deals with A-375. Nature of the data set: Effect on cell cycle distribution in human A375 cells expressing p53 wild type assessed as number of cells at S-phase at 0.5 uM after 24 hrs by FACS analysis (reference value: 13.8 %). The class given is functional. A general note: In flow cytometry, cells or beads pass a laser one at a time.
Data set [5] relates to A-375. Nature of the data set: Effect on cell cycle distribution in human A375 cells expressing p53 wild type assessed as number of cells at G2/M phase at 0.5 uM after 24 hrs by FACS analysis (reference value: 12.1 %). It counts as functional.
Data set [6] has as its system A-375. The data set can be described thus: Effect on cell cycle distribution in human A375 cells expressing p53 wild type assessed as number of cells at G0/G1 phase at 0.5 uM after 24 hrs by FACS analysis Rvb = 74.1 %). The class given is functional.
Data set [7] deals with A-375. Nature of the data set: Effect on cell cycle distribution in human A375 cells expressing p53 wild type assessed as number of cells at subG1 phase at 0.5 uM after 24 hrs by FACS analysis (reference value: 1 %). It counts as functional.
Data set [8] has as its system A-375. Nature of the data set: Induction of apoptosis in human A375 cells expressing p53 wild type assessed as increase in cleaved PARP levels at 0.5 uM after 24 hrs by western blot analysis. The class given is functional, cell-based. The method in brief: as §1
The subject of data set [9] is A-375. The data set can be described thus: Induction of apoptosis in human A375 cells expressing p53 wild type assessed as increase in p53 mRNA level by RT- qPCR analysis. The class given is functional, cell-based. To be noted: TDE = time-dependent effect. The method in brief: (§2)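 Quantitative real-time PCR on A375 cells over a time course, measuring p53, bax and bcl-xl mRNA normalized to GAPDH mRNA.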
Background: Quantitative PCR measures a nucleic acid by following its amplification.

Data set [10] deals with A-375. Nature of the data set: Induction of apoptosis in human A375 cells expressing p53 wild type assessed as increase in bax mRNA level by RT- qPCR analysis. The class given is functional, cell-based. As to conditions: TDE = time-dependent effect. The method in brief: as §2
Data set [11] concerns A-375. Nature of the data set: Induction of apoptosis in human A375 cells expressing p53 wild type assessed as decrease in bcl-xl mRNA level by RT- qPCR analysis. To be noted: TDE = time-dependent effect. It counts as functional, cell-based. The method in brief:
as §2

Data set [12] concerns A-375. Nature of the data set: Induction of apoptosis in human A375 cells transfected with siRNA p53 assessed as decrease in lysosomal H+ concentration at 0.5 uM after 24 and 48 hrs by flow cytometric analysis. It counts as functional, cell-based. The method in brief: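 Cells were loaded with LysoTracker Green (75 nM) for 15 min at 37 °C before treatment with 0.5 µM for the indicated times. After washing, mean fluorescence was quantified by flow cytometry. For p53 knockdown, A375 cells (6 × 10^4/well, antibiotic-free DMEM) were transfected with 30 nM tp53 siRNA or non-target siRNA using Lipofectamine RNAiMAX and harvested at 24 h.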

For data set [13], the system named is RPMI-7951. Nature of the data set: Induction of apoptosis in human RPMI7951 cells expressing p53 mutant assessed as increased release of cytochrome c to cytosol at 0.5 uM by immunofluorescent staining analysis. It counts as functional, cell-based. The method in brief:
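RPMI7951 cells on coverslips (1 × 10^4) were treated with 0.5 µM for 24 h. Immunofluorescence steps: fixation in 4% formaldehyde, permeabilization with 0.5% Triton X-100, blocking with 5% BSA. Primary antibodies: rabbit anti-cathepsin D and mouse anti-LAMP-1 at 1:500, cytochrome c and COX IV at 1:1000, 1 h at RT. Secondary antibodies for 30 min. DAPI counterstain.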

The test system of data set [14] is RPMI-7951. Nature of the data set: Induction of apoptosis in human RPMI7951 cells expressing p53 mutant assessed as PARP cleavage at 0.5 uM after 24 hrs by western blot analysis. The class given is functional, cell-based.
Data set [15] concerns B16. The data set can be described thus: Antitumor activity against mouse B16 cells xenografted in ICR mouse assessed as decrease in tumor growth administered via interavenous. It counts as functional, cell-based. The method in brief: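 Female ICR mice, seven weeks old, inoculated s.c. in the footpad with 1 × 10^6 B16 cells in 20 µl PBS. Once tumors reached a mean diameter of 4-7 mm (day 0), mice were randomized into groups of three and dosed i.v. at 0, 2, 4 mg/kg. Two perpendicular tumor diameters and body weight were taken at least 3 times weekly. T/C% was calculated from relative tumor volume; body weight is expressed as % of day 0. Statistics by t-test.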

Data set [16] relates to B16. Nature of the data set: Induction of apoptosis in mouse B16 cells at 0.5 uM after 24 hrs by FITC-annexin V/PI staining based fluorescence microscopy. It counts as functional, cell-based. The method in brief:
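B16 cells were seeded on coverslips at 3 × 10^5 per well, allowed to attach for 24 h, then exposed to 0.5 µM for 24 h. After PBS washes, cells were stained with annexin V-FITC and PI (plus Hoechst33258) for at least 15 min at RT in the dark and viewed by fluorescence microscopy.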

Data set [17] concerns A-375. The data set can be described thus: Cytotoxicity against human A375 cells expressing p53 wild type assessed as cell viability at 1 uM after 24 hrs by MTT assay. To be noted: A-375, 24 h, read-out: Activity. It counts as functional. The method in brief:
(§3)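 Cells were exposed to compound at 1 µM for 24 h, then growth and viability were read by MTT assay. Media: A375 in DMEM; RPMI7951 and MCF-7 in MEM; A549 in RPMI1640; H1299 in DMEM-F12; all with 10% FCS and penicillin/streptomycin, at 37 °C and 5% CO2. Fibroblasts came from adult foreskin. DMSO stocks were 10 mM.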

Data set [18] relates to MCF7. Nature of the data set: Cytotoxicity against human MCF7 cells expressing p53 wild type assessed as cell viability at 1 uM after 24 hrs by MTT assay. It counts as functional. To be noted: MCF7, 24 h, read-out: Activity. The method in brief:
as §3

Data set [19] relates to A549. The data set can be described thus: Cytotoxicity against human A549 cells assessed as cell viability at 1 uM after 24 hrs by MTT assay. As to conditions: A549, 24 h, read-out: Activity. The class given is functional. The method in brief: as §3
Data set [20] is described as follows: Cytotoxicity against human fibroblast cells expressing p53 wild type assessed as cell viability at 1 uM after 24 hrs by MTT assay. The class given is cell-based. As to conditions: read-out: Activity. The method in brief: as §3
In data set [21] the test system is A-375. The data set can be described thus: Cytotoxicity against human A375 cells expressing p53 wild type assessed as colony formation at 0.5 uM after 10 days by SRB assay. The class given is functional, cell-based. The method in brief: (§4)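 Cells were seeded at 100 per well and treated from the second day. Medium containing 0.5 µM agent was renewed every 3 days. After 10 days of treatment, colonies were stained with SRB and photographed. Three independent experiments.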

In data set [22] the test system is RPMI-7951. The data set can be described thus: Cytotoxicity against human RPMI7951 expressing p53 mutant cells assessed as colony formation at 0.5 uM after 10 days by SRB assay. It counts as functional, cell-based. The method in brief:
as §4

With `COc1cc2c(cc1OCCCCOc1cc(OC)c(OC)c(OC)c1)N=C[C@@H]1CCCN1C2=O`, the outcome in data set [1], in data set [2], in data set [8], in data set [12], in data set [13] and in data set [14] was Active. In addition, the outcome in data set [16] was Active. Also, the inhibition result in data set [3], in [21] and in data set [22] was “Active” in each case. In addition, the Activity in data set [4] was 47.9%; in data set [5], 4.8%; in [6], 32.6%; in data set [7], 15.8%; in data set [9], “tde”; in data set [10] it was “tde”. For the same compound, the Activity entry in data set [11] was “tde”. Further, the inhibition entry in [15] was “Dose-dependent effect”. The viability at 1 µM in data set [17] stood at 37.4%; in data set [18], 55.3%; in data set [19], 77.9%. Besides, the viability at 24 h, 1 µM in data set [20] was 109%.
